Diaphorase act: counter-screen for diaphorase-based assays: diaphorase activators and chemical reducers. AID 1229. Diaphorase/resazurin coupled assay, resorufin fluorescence, 16 min; hits give high values; 1 = vehicle wells, 0 = NADH-free wells. 190,000 tested, 0.005% active. activation factor at 20 µM;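 active means diaphorase activity raised at least twofold by the compound at 20 µM; inactive means activation factor below 2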
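System – purified diaphorase enzyme from Clostridium kluyveri · Input – enzyme 0.07 U/mL final · Also added – final NADH 0.114 mM, resazurin 0.1 mM · Measured by – fluorescence of resorufin, 544 nm excitation, 590 nm emission · Timing – 16 min enzyme reaction, ambient temperature · Measure – resorufin increase flagging diaphorase activators or reducers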
G6PDH counter: L. mesenteroides G6PDH inhibition counter-screen | Purified L. mesenteroides G6PDH, diaphorase/resazurin coupled fluorescence, 45 min | inhibition, % at 5 µM | 200,000 tested, 0.12% active | AID 1020; in the data active means inhibition above about 50%
PfG6PD inh: PfG6PD (Plasmodium falciparum) enzyme inhibition. PfGluPho enzyme, NADPH resazurin-diaphorase fluorescence. inhibition, % at 20 µM. 350,000 tested, 0.78% active. AID 504690;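 active means inhibition reaching at least a set limit at 20 µM in the primary screen, cut at about 59% in these data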;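 further: 0% = DMSO wells with substrate and 100% = DMSO wells lacking glucose-6-phosphate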
Diaphorase inh: counter-screen for diaphorase-based assays: diaphorase inhibitors and chemical oxidizers | diaphorase resazurin-to-resorufin fluorescence, NADH, 16 min; bacterial (C. kluyveri) enzyme, not human | inhibition, % at 20 µM | 190,000 tested, 0.69% active | AID 1217;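 active means primary screen inhibition at 20 µM above a set limit, cut at about 50% in these data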;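 further: plate controls were DMSO with full reaction for no effect and wells lacking NADH for full effect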
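Test system: diaphorase enzyme from Clostridium kluyveri; amount: diaphorase at 0.14 U/mL in enzyme working solution; detection: fluorescence of resorufin formed from resazurin, Ex 544/Em 590 nm; times: reaction incubation of 16 min at room temperature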
HKDC1 inhibitor: HKDC1 (human) hexokinase inhibition. AID 493160. inhibition, % at 20 µM. recombinant HKDC1, G6PDH/diaphorase resazurin coupled fluorescence. 340,000 tested, 0.16% active. Q2TB90;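 active means inhibition above about 35% when tested at 20 µM, limit read from the data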;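 further: plate controls were DMSO wells with enzyme for no effect and DMSO wells lacking enzyme for full effect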
Target sequence (Q2TB90 whole entry, looked up): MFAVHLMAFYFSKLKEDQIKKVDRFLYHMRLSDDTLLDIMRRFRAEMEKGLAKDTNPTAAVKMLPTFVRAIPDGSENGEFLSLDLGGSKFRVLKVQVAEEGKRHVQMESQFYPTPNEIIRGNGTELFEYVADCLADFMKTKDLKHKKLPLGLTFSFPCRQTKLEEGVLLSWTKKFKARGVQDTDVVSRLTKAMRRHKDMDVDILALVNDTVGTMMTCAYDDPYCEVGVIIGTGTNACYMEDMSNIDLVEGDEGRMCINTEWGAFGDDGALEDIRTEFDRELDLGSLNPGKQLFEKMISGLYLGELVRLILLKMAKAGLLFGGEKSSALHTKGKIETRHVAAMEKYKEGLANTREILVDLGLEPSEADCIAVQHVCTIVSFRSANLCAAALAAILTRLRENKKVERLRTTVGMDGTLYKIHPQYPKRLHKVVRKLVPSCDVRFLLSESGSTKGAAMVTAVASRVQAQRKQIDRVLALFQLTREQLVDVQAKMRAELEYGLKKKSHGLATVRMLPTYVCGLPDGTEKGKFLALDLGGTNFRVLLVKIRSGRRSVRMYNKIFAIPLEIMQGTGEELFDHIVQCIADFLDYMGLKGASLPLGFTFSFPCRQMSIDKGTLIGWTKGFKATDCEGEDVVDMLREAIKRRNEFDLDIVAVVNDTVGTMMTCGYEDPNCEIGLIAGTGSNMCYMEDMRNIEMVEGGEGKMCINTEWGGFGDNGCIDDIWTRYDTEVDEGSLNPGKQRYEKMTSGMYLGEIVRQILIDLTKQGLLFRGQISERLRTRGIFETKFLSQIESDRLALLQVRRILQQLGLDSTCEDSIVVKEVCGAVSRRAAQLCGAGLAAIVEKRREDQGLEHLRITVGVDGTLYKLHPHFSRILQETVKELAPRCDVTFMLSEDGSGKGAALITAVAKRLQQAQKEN
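Test system: recombinant HKDC1 (HK5) hexokinase enzyme, produced in-house; Amount: enzyme 5 µg/mL final; Buffer or medium: Tris pH 8.0 buffer with MgCl2, Tween-20, BSA, BME; Reagent: glucose and ATP substrates; Doses: 20 µM test compound, 1% DMSO; Incubation: 90 min reaction incubation at room temperature, dark; Detection: resorufin fluorescence at 613 nm.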
HKDC1 act conf2: HKDC1 (human) activation, single-dose confirmed | shares compounds with HKDC1 inhibitor | inhibition, % at 20 µM | AID 504708 | recombinant HKDC1, G6PDH/diaphorase resazurin fluorescence; hits give low values | 740 tested, 14% active;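 active means inhibition at or below a set negative limit, negative inhibition meaning the enzyme was activated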
Numbers without * were called inactive; / = no result given. Rows were chosen to be rich in hits. Some 1.3% of all compounds tested hit in one or more screens of this group.

SMILES	Diaphorase act	G6PDH counter	PfG6PD inh	Diaphorase inh	HKDC1 inhibitor	HKDC1 act conf2
COc1ccccc1N(CC(=O)N/N=C/c1c(O)ccc2ccccc12)S(C)(=O)=O	0.7	-12	-9	31	-40	-28
CC(C)/C(=N/Nc1ccccc1[N+](=O)[O-])c1ccccc1	0.5	8	-11	50*	-2	/
Cc1[nH]n(-c2ccccc2)c(=O)c1/C=N/Nc1nncc(-c2ccccc2)n1	0.9	-12	-30	6	-47	-61*
Cc1cccc(NS(=O)(=O)c2c(C(=O)N3CCOCC3)c(C)n(C)c2C)c1C	/	/	-2	/	3	/
Cn1cccc1C(=O)NC(=O)COC(=O)CNS(=O)(=O)c1ccc(Br)cc1	0.9	2	-5	6	-5	/
Cc1ccc(Nc2nc(=O)c3cccnc3s2)cc1	0.9	-6	31	10	-4	/
CS(=O)(=O)c1ccc(C(=O)OCC(=O)NC(=O)Cc2ccccc2)cc1	/	/	0	/	35	-19
CNC(=O)c1c(NC(=O)c2ccc(S(=O)(=O)N3CCCCC3)cc2)sc2c1CCN(C(C)C)C2	/	/	7	/	11	/
COC1=CC(=O)C(C2CC(=O)c3c(O)cc(O)cc3O2)=CC1=O (centres undefined)	/	/	124*	/	60*	40
Cc1ccc(NC2c3ncccc3C(=O)N2c2ccccc2C)cc1C (centres undefined)	0.8	0	29	21	56*	36
CC(=O)c1ccc(NC(=O)CSc2nc3[nH]c(=O)cc(O)c3s2)cc1	/	/	-27	/	2	/
COCCCNC(=O)C1CCN(C(=O)c2oc3cc4sc(N(C)C)nc4cc3c2C)CC1	/	/	6	/	-4	/
COCCCNC1=C(Cl)C(=O)c2ccccc2C1=O	/	/	-172	/	-4	/
O=C(NCc1ccccn1)Nc1ccc(Cl)c(Cl)c1	0.9	6	19	14	-5	/
Cc1ccc(C)c(S(=O)(=O)/N=C2\C=C(NS(=O)(=O)c3ccccc3)C(=O)c3ccccc32)c1	/	/	8	/	21	/
Cc1ccc(NC(=S)Nc2cccc3cnccc23)cc1C	0.6	56*	53	39	9	/
CCOC(=O)c1c(C)sc2c1N(C(=O)CCl)c1cc(Cl)ccc1S2	0.6	3	12	40	45*	22
O=C(N/N=C/c1ccc(O)cc1O)c1ccc(CN2C(=O)c3cccc4cccc2c34)cc1	0.9	-8	38	13	-41	-22
CCCn1c(N)c(C(=O)COC(=O)c2c(C)noc2C)c(=O)n(C)c1=O	0.8	8	-2	20	0	/
Cc1ccc(C)c(S(=O)(=O)Nc2ccc(O)c3ccccc23)c1	/	/	35	/	48*	25
Cc1ccccc1-c1nc2c3ccccc3nc(=S)n2[nH]1	/	/	-7	/	-16	/
Nc1cccc(S(=O)(=O)Nc2ccc(Br)cc2)c1	/	/	1	/	5	/
COc1ccccc1NC1=C(N2CCCCC2)C(=O)c2ccccc2C1=O	0.7	33	37	30	12	/
COc1ccc(/C=N/NC(=O)c2cc(-c3ccccc3)nc3ccccc23)c(OC)c1	/	/	-2	/	-3	/
CCCC(=O)Nc1nc(-c2ccc(OC)cc2)cs1	0.9	-3	17	8	-2	/
SMILES	Diaphorase act	G6PDH counter	PfG6PD inh	Diaphorase inh	HKDC1 inhibitor	HKDC1 act conf2
COc1ccc(C2=CC3=C(Br)C(=O)C(C)(OC(=O)c4cccs4)C(=O)C3=CO2)cc1 (centres undefined)	/	/	13	/	50*	4
CCOC(=O)C1=C(Cc2ccc(F)cc2)C(=O)c2ccccc2C1=O	0.7	62*	98*	25	73*	59
N#Cc1ccc(-c2ccc(F)cc2)nc1Oc1ccc(F)cc1	0.9	1	-12	7	0	/
COc1ccccc1NC(=S)NN=C(C)c1ccccn1	/	/	25	/	-41	-61*
O=C(NC1CC1)C(=O)c1c(-c2ccccc2)[nH]c2ccccc12	0.8	11	-13	19	-5	/
O=C(O)C(Cc1ccccc1)N1C(=O)/C(=C/C=C/c2ccco2)SC1=S (centres undefined)	/	/	9	/	37*	-2
O=C1C(N2CCOCC2)=C(n2nnc3ccccc32)C(=O)c2ccccc21	0.7	61*	56	25	43*	55
Cc1cc(C)n2nc(SCc3nnc(SCc4ccccc4C)s3)nc2n1	0.5	3	7	50	53*	69
CCn1c(/C=C/c2ccccc2)nc2ccccc21	1	4	56	-4	-4	/
O=C1NN(c2cccc(Br)c2)C(=O)/C1=C/c1ccc(-c2cc([N+](=O)[O-])ccc2O)o1	/	/	6	/	62*	-13
c1ccc2oc(C3=NNC(=NC4CC4)SC3)cc2c1	0.8	-4	23	19	-47	-24
O=C(Sc1nnc(-c2ccccc2)o1)N1c2ccccc2Sc2ccccc21	0.8	1	27	24	37*	-9
Cc1ccccc1Cn1c(=O)c2c(nc3n2CCCN3Cc2ccccc2)n(C)c1=O	/	/	-19	/	5	/
O=[N+]([O-])c1ccc(Cl)c2c1C1C=CCC1C(c1ccccn1)N2 (centres undefined)	0.6	6	43	41	9	/
CCOc1ccc2nc3cc(N=Nc4ccc(N)nc4N)ccc3c(N)c2c1	/	/	58	/	37*	-31
CN(C)CC1CCC/C(=C\c2ccc(OC(=O)/C=C/c3ccccc3)cc2)C1=O (centres undefined)	/	/	31	/	33	/
Cc1ccc(NC(=S)N(CCN(C)C)C(C)c2cccnc2)c(C)c1 (centres undefined)	1.1	4	-5	-14	-2	/
CC(C)(C)c1ccc(-c2csc(NNC3=NCCCCC3)n2)cc1	0.9	8	24	10	-61	-39*
Cc1ccc(C)c(-n2c3nc(=O)n(C)c(=O)c-3cc3ccccc32)c1	/	/	-8	/	3	/
Cc1ccccc1N=C(NO)c1nonc1N	1	2	-6	-3	3	/
O=C1CSC(=S)N1Nc1ccccc1	/	/	26	/	-44	-17
COc1cc(C(=O)NCCNC(=O)c2cc(OC)c(C)c(OC)c2)cc(OC)c1C	/	/	14	/	1	/
CN(C)CC1CCC/C(=C\c2ccc(OC(=O)c3ccc(Cl)cc3)cc2)C1=O (centres undefined)	/	/	31	/	37*	-7
Cc1cc(-n2c(C)cc(C(=O)CSc3nnnn3-c3ccccc3)c2C)no1	0.8	4	12	15	-8	/
O=C(O)/C=C/C(=O)Nc1cccc2cccnc12	/	/	2	/	-2	/
COc1ccc(/C=C2\SC(=O)N=C2N)cc1	0.9	20	6	13	-8	/
COC(=O)c1cc(=O)n(Cc2ccc(OC)cc2)c(=NCc2ccc(OC)cc2)s1	0.9	-1	5	14	-43	-16

Bioassay records from PubChem.
